Assays:
HT-29 [1] = assay: Cytotoxicity against human HT-29 cells assessed as inhibition of cell viability incubated for 72 hrs by MTS assay; type: functional, cell-based; conditions: HT-29, 72 h
Summary of the method: (§1)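 Cells seeded at 0.5 to 100 × 10^3 per well the day before treatment, then exposed for 72 h to 9 serial concentrations (3.16-fold dilutions, top 198 μM), in duplicate. MTS added for a final 4 h at 37 °C and absorbance read. IC50 is the concentration giving 50% loss of viability. MI% is the maximum inhibition over the tested range.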

HepG2 [2] = assay: Cytotoxicity against human HepG2 cells assessed as inhibition of cell viability incubated for 72 hrs by MTS assay; type: functional, cell-based; conditions: HepG2, 72 h; summary of the method: as §1
HepG2 [3] = assay: Cytotoxicity against human HepG2 cells assessed as maximum inhibition of cell viability upto 198 uM incubated for 72 hrs by MTS assay relative to control; type: functional; conditions: up to 198 µM
Summary of the method: (§2)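 Cells seeded at 0.5 to 100 × 10^3 per well the day before drug addition, then exposed to compound for 72 h. MTS added afterwards, with a further 4 h at 37 °C, and absorbance read. Tested in duplicate at 9 serial 3.16-fold dilutions, top concentration 198 μM. MI% is the maximum inhibition of viability across the tested range.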

RT112/84 [4] = assay: Cytotoxicity against human RT112/84 cells assessed as inhibition of cell viability incubated for 72 hrs by MTS assay; type: functional, cell-based; conditions: RT112/84, 72 h; summary of the method: as §1
NCI-H1975 = assay: Cytotoxicity against human NCI-H1975 cells assessed as maximum inhibition of cell viability upto 198 uM incubated for 72 hrs by MTS assay relative to control; type: functional; conditions: up to 198 µM; summary of the method: as §2
OVCAR-3 [5] = assay: Cytotoxicity against human OVCAR-3 cells assessed as inhibition of cell viability incubated for 72 hrs by MTS assay; type: functional, cell-based; conditions: OVCAR-3, 72 h; summary of the method: as §1
RT112/84 [6] = assay: Cytotoxicity against human RT112/84 cells assessed as maximum inhibition of cell viability upto 198 uM incubated for 72 hrs by MTS assay relative to control; type: functional; conditions: up to 198 µM; summary of the method: as §2
MIA PaCa-2 [7] = assay: Cytotoxicity against human MIA PaCa-2 cells assessed as inhibition of cell viability incubated for 72 hrs by MTS assay; type: functional, cell-based; conditions: MIA PaCa-2, 72 h; summary of the method: as §1
HT-29 [8] = assay: Cytotoxicity against human HT-29 cells assessed as maximum inhibition of cell viability upto 198 uM incubated for 72 hrs by MTS assay relative to control; type: functional; conditions: up to 198 µM; summary of the method: as §2
RPMI-8226 [9] = assay: Cytotoxicity against human RPMI-8226 cells assessed as maximum inhibition of cell viability upto 198 uM incubated for 72 hrs by MTS assay relative to control; type: functional; conditions: up to 198 µM; summary of the method: as §2
RPMI-8226 [10] = assay: Cytotoxicity against human RPMI-8226 cells assessed as inhibition of cell viability incubated for 72 hrs by MTS assay; type: functional, cell-based; conditions: RPMI-8226, 72 h; summary of the method: as §1
MIA PaCa-2 [11] = assay: Cytotoxicity against human MIA PaCa-2 cells assessed as maximum inhibition of cell viability upto 198 uM incubated for 72 hrs by MTS assay relative to control; type: functional; conditions: up to 198 µM; summary of the method: as §2
SK-MES-1 [12] = assay: Cytotoxicity against human SK-MES-1 cells assessed as inhibition of cell viability incubated for 72 hrs by MTS assay; type: functional, cell-based; conditions: SK-MES-1, 72 h; summary of the method: as §1
OVCAR-3 [13] = assay: Cytotoxicity against human OVCAR-3 cells assessed as maximum inhibition of cell viability upto 198 uM incubated for 72 hrs by MTS assay relative to control; type: functional; conditions: up to 198 µM; summary of the method: as §2
SK-MES-1 [14] = assay: Cytotoxicity against human SK-MES-1 cells assessed as maximum inhibition of cell viability upto 198 uM incubated for 72 hrs by MTS assay relative to control; type: functional; conditions: up to 198 µM; summary of the method: as §2
COLO 205 = assay: Cytotoxicity against human COLO 205 cells assessed as inhibition of cell viability incubated for 72 hrs by MTS assay; type: functional, cell-based; conditions: COLO 205, 72 h; summary of the method: as §1

Compound `C[C@H](NP(=O)(OC[C@H]1O[C@@H](n2cc(F)c(=O)[nH]c2=O)C[C@@H]1O)Oc1cccc2ccccc12)C(=O)OCc1ccccc1` (stereo partly specified) [FOSIFLOXURIDINE NAFALBENAMIDE] has an IC50 (HT-29 [1]) of 0.52 µM, an IC50 (HepG2 [2]) of 24.5 µM and an Imax (HepG2 [3]) of 62%. It also gave an IC50 (RT112/84 [4]) of 0.32 µM, an Imax (NCI-H1975) of 72% and an IC50 (OVCAR-3 [5]) of 6.91 µM. For the same compound, the Imax (RT112/84 [6]) was 77%, the IC50 (MIA PaCa-2 [7]) was 1.47 µM and the Imax (HT-29 [8]) was 81%. It also gave an Imax (RPMI-8226 [9]) of 93%, an IC50 (RPMI-8226 [10]) of 5.9 µM and an Imax (MIA PaCa-2 [11]) of 96%. For the same compound, the IC50 (SK-MES-1 [12]) was 0.32 µM, the Imax (OVCAR-3 [13]) was 92% and the Imax (SK-MES-1 [14]) was 77%. The IC50 (COLO 205) was 0.14 µM.

From ChEMBL document CHEMBL5550111, “Design, synthesis and biological evaluation of aryloxy thiophosphoramidate triesters of anticancer nucleoside analogues” (Bioorg Med Chem, 2024)
